Laboratory results: ChEMBL document CHEMBL1156162, “Investigating the anti-proliferative activity of styrylazanaphthalenes and azanaphthalenediones” (Bioorg Med Chem, 2010)

Tests used:
[1] = tested on: HCT-116; assay: Cytotoxicity against human HCT116 cells assessed as decrease in survival fraction of cells at 46 uM after 24 hrs by colonogenic assay; format: functional
How it was run: (§1)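 HCT116 cells (8.5×10⁴ or 2.1×10⁵) were seeded in 35-mm dishes and held 18 h, then exposed to 0.58 or 46 µM in medium for 24 h or 96 h. Cells were trypsinised and re-seeded drug-free, then grown 9 days at 37 °C. Colonies were fixed in ethanol, stained with crystal violet, and those of ≥50 cells counted. Survival fraction was taken relative to untreated cells; means of 3 or 2 experiments.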

[2] = Lipophilicity, log K by RT-HPLC method; format: physicochemical
How it was run: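 RP-HPLC on a C18 column (5 µm, 4.6 × 250 mm) with photodiode array detection, column at 30 °C and samples at 10 °C. Lipophilicity expressed as capacity factor k and calculated log k.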

[3] = tested on: SK-N-MC; assay: Cytotoxicity against human SK-N-MC cells after 72 hrs by MTT assay; format: functional, cell-based
How it was run: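 SK-N-MC cells in MEM with 10% FBS, pyruvate, non-essential amino acids, glutamine, antibiotics and fungizone. Seeded 24 h before treatment, then 72 h with varying concentrations. MTT (5 mg/mL stock) added for 2 h at 37 °C, followed by lysis and OD at 570 nm. IC50 derived; triplicate wells, experiments repeated 3–7 times.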

[4] = tested on: NIH3T3 (Mus musculus); assay: Cytotoxicity against mouse NIH/3T3 cells assessed as IC50
[5] = tested on: HCT-116; assay: Cytotoxicity against human HCT116 cells assessed as decrease in survival fraction of cells at 0.58 uM after 24 hrs by colonogenic assay; format: functional; how it was run: as §1
[6] = tested on: HCT-116; assay: Cytotoxicity against human HCT116 cells after 24 to 96 hrs by MTS assay; format: functional, cell-based
How it was run: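 HCT116 cells grown as monolayers in DMEM with 12% FBS and antibiotics at 37 °C, 5% CO2. Seeded at 3.5×10³, 7×10³ or 9×10³ cells/well, cultured 18 h, then exposed to 0.58 or 46 µmol/L final for 24, 48 or 96 h at 37 °C. Medium replaced with phenol red-free DMEM, MTS added for 1 h, absorbance read at 490 nm.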

[7] = tested on: NIH3T3 (Mus musculus); assay: Cytotoxicity against mouse NIH/3T3 cells assessed as IC50; remark: listed apart in the source
[8] = tested on: HCT-116; assay: Cytotoxicity against human HCT116 cells assessed as decrease in survival fraction of cells at 46 uM after 96 hrs by colonogenic assay; format: functional; how it was run: as §1
[9] = tested on: HCT-116; assay: Cytotoxicity against human HCT116 cells assessed as decrease in survival fraction of cells at 0.58 uM after 96 hrs by colonogenic assay; format: functional; how it was run: as §1
[10] = Cytotoxicity against mouse NIH/3T3 cells assessed as viable cells after 72 hrs by MTT assay; format: cell-based; settings: NIH3T3, 72 h
[11] = tested on: L1210; assay: Antiproliferative activity against mouse L1210 cells; format: functional, cell-based

Compound | log K [2] | IC50 [3] | IC50 [6] | also measured
COc1ccccc1/C=C/c1nc(Cl)c2ccccc2n1 | 1.365 | 0.58 µM | 9.4 µM | Activity [1]: 0.03; IC50 [4]: > 100 µM; Activity [5]: 0.43; IC50 [7]: > 100 µM; Activity [8]: 0; Activity [9]: 0
COc1ccc(/C=C/c2nc(Cl)c3ccccc3n2)cc1 | 1.134 | 4.34 µM |  | IC50 [4]: > 100 µM
COc1ccc(/C=C/c2nc3ccccc3c(=O)[nH]2)c(OC)c1 | 1.198 | > 6.25 µM |  | 
O=c1[nH]c(/C=C/c2ccc(O)c(O)c2O)nc2ccccc12 | 0.551 |  | > 46 µM | 
O=c1[nH]c(/C=C/c2ccc(Br)cc2)nc2ccc([N+](=O)[O-])cc12 | 1.675 | > 6.25 µM |  | 
Clc1nc(/C=C/c2ccccc2)nc2ccccc12 | 1.109 | 4.96 µM |  | IC50 [10]: 3040 nM
COc1ccccc1/C=C/c1nc2ccccc2c(=O)[nH]1 | 1.151 | 2.88 µM | 1.58 µM | IC50 [10]: 1170 nM
O=c1[nH]c(/C=C/c2ccc(Br)cc2)nc2ccccc12 | 1.593 | 2.85 µM |  | 
O=Cc1ccc(/C=C/c2nc3ccccc3c(=O)[nH]2)cc1 | 1.035 | > 6.25 µM |  | 
COc1cccc(/C=C/c2nc(Cl)c3ccccc3n2)c1 | 1.183 | 5.28 µM |  | IC50 [4]: > 100 µM
Cc1nc2ccccc2c(=O)n1C(N)=O | 0.553 | > 6.25 µM | > 600 µM | 
Cc1nc2ccc([N+](=O)[O-])cc2c(=O)n1C(N)=O | 0.958 | > 6.25 µM | > 92 µM | 
O=c1[nH]c(/C=C/c2ccccc2Br)nc2ccccc12 | 1.483 | > 6.25 µM | > 46 µM | 
COc1cccc(/C=C/c2nc3ccccc3c(=O)[nH]2)c1 | 1.184 | 5.13 µM |  | 
O=c1[nH]c(/C=C/c2cccc(Br)c2)nc2ccccc12 | 1.59 | > 6.25 µM |  | 
O=c1[nH]c(/C=C/c2cccc(Cl)c2)nc2ccccc12 | 1.506 | > 6.25 µM |  | 
COc1ccc(/C=C/c2nc3ccccc3c(=O)[nH]2)cc1 | 1.135 | > 6.25 µM | > 46 µM | IC50 [4]: > 100 µM
COc1ccc(/C=C/c2nc(Cl)c3ccccc3n2)c(OC)c1 | 1.195 | 1.75 µM | 23 µM | IC50 [4]: 34.1 µM
CC(=O)NC1=CC(=O)c2cnc(C)nc2C1=O | 0.017 |  | 17 µM | Activity [1]: 0; Activity [5]: 1.2; Activity [8]: 0; Activity [9]: 0.26
CC(=O)C1=CC(=O)c2nc(C)ccc2C1=O |  |  | 10.9 µM | Activity [1]: 0.04; Activity [5]: 1.07; Activity [8]: 0; Activity [9]: 0.21
Oc1cccc2ccc(/C=C/c3ccc(Cl)cc3)nc12 | 1.539 | 0.7 µM |  | 
COc1ccc2nc(/C=C/c3ccccc3)[nH]c(=O)c2c1 |  |  |  | IC50 [11]: 3.59 µM
O=c1[nH]c(/C=C/c2ccccc2)nc2ccccc12 | 1.115 | 1.39 µM | 2.53 µM | IC50 [10]: 2400 nM
CC(=O)N(O)CCCCCNC(=O)CCC(=O)N(O)CCCCCNC(=O)CCC(=O)N(O)CCCCCN [DEFEROXAMINE] |  | 9.89 µM |  | 
COc1cccc2c1C(=O)c1c(O)c3c(c(O)c1C2=O)C[C@@](O)(C(=O)CO)C[C@@H]3O[C@H]1C[C@H](N)[C@H](O)[C@H](C)O1 [DOXORUBICIN] |  | 0.12 µM | 5.95 µM | 
